In ChEMBL document CHEMBL1126072, “Hydantoin bioisosteres. In vivo active spiro hydroxy acetic acid aldose reductase inhibitors” (J Med Chem, 1992):

What follows are molecules tested against Aldo-keto reductase family 1 member B1 (Homo sapiens, UniProt P15121) (assay: Inhibitory activity against human placental aldose reductase). Conditions: not given.

Q: How did the IC50 turn out when `C[C@@H]1C[C@@](O)(CC(=O)O)c2cc(Cl)c3ccccc3c2O1` was run?
A: Its IC50 is 400 nM.

Q: Which IC50 does the source give for `C[C@@H]1C[C@@](O)(CC(=O)O)c2cc(C#N)c(F)cc2O1` here?
A: The IC50 was 130 nM.

Q: With `C[C@@H]1C[C@@](O)(CC(=O)O)c2ccc(Cl)c(Cl)c2O1` as the molecule, how does the IC50 read?
A: Its IC50 is 780 nM.

Q: With `Cc1cc(Cl)cc2c1O[C@H](C)C[C@@]2(O)CC(=O)O` as the molecule, how does the IC50 read?
A: Its IC50 is 1180 nM.

Q: Which IC50 does the source give for `CC1(C)C[C@@](O)(CC(=O)O)c2cc([N+](=O)[O-])ccc2O1` here?
A: Its IC50 is 400 nM.

Q: How did the IC50 turn out when `CC(C)[C@@H]1C[C@@](O)(CC(=O)O)c2cc(F)ccc2O1` was run?
A: The IC50 was 570 nM.

Q: How did the IC50 turn out when `C[C@@H]1C[C@@](O)(CC(=O)O)c2c(ccc(Cl)c2[N+](=O)[O-])O1` was run?
A: Its IC50 is 95500 nM.

Q: With `COc1cc2c(cc1Cl)[C@](O)(CC(=O)O)C[C@@H](C)O2` as the molecule, how does the IC50 read?
A: Its IC50 is 190 nM.

Q: With `COc1ccc2c(c1)[C@](O)(CC(=O)O)C[C@@H](C)O2` as the molecule, how does the IC50 read?
A: Its IC50 is 281000 nM.

Q: With `C[C@@H]1C[C@@](O)(CC(=O)O)c2ccccc2O1` as the molecule, how does the IC50 read?
A: The IC50 was 14800 nM.

Q: With `Cc1ccc2c(c1)[C@](O)(CC(=O)O)C[C@@H](C)O2` as the molecule, how does the IC50 read?
A: Its IC50 is 11300 nM.

Q: With `C[C@@H]1C[C@@](O)(CC(=O)O)c2cc([N+](=O)[O-])ccc2O1` as the molecule, how does the IC50 read?
A: The IC50 was 80 nM.

Q: For `C[C@H]1Oc2ccc(F)cc2[C@](O)(CC(=O)O)[C@H]1C`, which IC50 is on record?
A: Its IC50 is 910 nM.

Q: With `CC(=O)c1ccc2c(c1)[C@](O)(CC(=O)O)C[C@@H](C)O2` as the molecule, how does the IC50 read?
A: Its IC50 is 650 nM.

Q: How did the IC50 turn out when `C[C@@H]1C[C@@](O)(CC(=O)O)c2cc(Br)cc(Cl)c2O1` was run?
A: Its IC50 is 5160 nM.

Q: With `Cc1cc2c(cc1Cl)[C@](O)(CC(=O)O)C[C@@H](C)O2` as the molecule, how does the IC50 read?
A: Its IC50 is 240 nM.

Q: How did the IC50 turn out when `C[C@@H]1C[C@@](O)(CC(=O)O)c2cc(Cl)ccc2O1` was run?
A: The IC50 was 820 nM.

Q: With `C[C@@H]1C[C@@](O)(CC(=O)O)c2cc([N+](=O)[O-])c(F)cc2O1` as the molecule, how does the IC50 read?
A: Its IC50 is 70 nM.

Q: With `C[C@@H]1[C@@H](C)Oc2ccc(F)cc2[C@]1(O)CC(=O)O` as the molecule, how does the IC50 read?
A: Its IC50 is 29400 nM.

Q: Which IC50 does the source give for `C[C@@H]1C[C@@](O)(CC(=O)O)c2c(ccc(Cl)c2Cl)O1` here?
A: Its IC50 is 1630 nM.

Q: `C[C@@H]1C[C@@](O)(CC(=O)O)c2cc(Cl)c(OCc3ccccc3)cc2O1` was tested. Which IC50 did it give?
A: The IC50 was 60 nM.

Q: How did the IC50 turn out when `C[C@@H]1C[C@@](O)(CC(=O)O)c2cc(S(C)(=O)=O)ccc2O1` was run?
A: The IC50 was 8220 nM.

Q: For `C[C@@H]1C[C@@](O)(CC(=O)O)c2ccc(C(=O)O)cc2O1`, which IC50 is on record?
A: The IC50 was 70 nM.

Q: Which IC50 does the source give for `CCC[C@@H]1C[C@@](O)(CC(=O)O)c2cc(F)ccc2O1` here?
A: Its IC50 is 970 nM.

Q: Which IC50 does the source give for `C[C@@H]1C[C@@](O)(CC(=O)O)c2c(Cl)ccc(Cl)c2O1` here?
A: The IC50 was 13100 nM.

Q: With `CC1(C)C[C@@](O)(CC(=O)O)c2c(ccc(Cl)c2Cl)O1` as the molecule, how does the IC50 read?
A: Its IC50 is 14800 nM.

Each molecule was assayed on Rattus norvegicus (assay: Effective dose was tested against the inhibition of sorbitol accumulation in sciatic nerves from streptozotocin-diabetic rats dosed at 3*25 mg/kg over 27h.). Conditions: Sciatic nerve.
Assay type: functional

Q: With `C[C@@H]1C[C@@](O)(CC(=O)O)c2cc(Cl)c3ccccc3c2O1` as the molecule, how does the ED50 read?
A: Its ED50 is 29.1 mg/kg.

Q: For `C[C@@H]1C[C@@](O)(CC(=O)O)c2cc(C#N)c(F)cc2O1`, which ED50 is on record?
A: The ED50 was 29.2 mg/kg.

Q: With `Cc1cc(Cl)cc2c1O[C@H](C)C[C@@]2(O)CC(=O)O` as the molecule, how does the ED50 read?
A: The ED50 was 49 mg/kg.

Q: For `CC1(C)C[C@@](O)(CC(=O)O)c2cc([N+](=O)[O-])ccc2O1`, which ED50 is on record?
A: The ED50 was 37.2 mg/kg.

Q: For `COc1cc2c(cc1Cl)[C@](O)(CC(=O)O)C[C@@H](C)O2`, which ED50 is on record?
A: Its ED50 is 36.5 mg/kg.

Q: How did the ED50 turn out when `C[C@@H]1C[C@@](O)(CC(=O)O)c2cc([N+](=O)[O-])ccc2O1` was run?
A: Its ED50 is 12 mg/kg.

Q: Which ED50 does the source give for `C[C@H]1Oc2ccc(F)cc2[C@](O)(CC(=O)O)[C@H]1C` here?
A: Its ED50 is 47.6 mg/kg.

Q: Which ED50 does the source give for `Cc1cc2c(cc1Cl)[C@](O)(CC(=O)O)C[C@@H](C)O2` here?
A: The ED50 was 12.7 mg/kg.

Q: How did the ED50 turn out when `C[C@@H]1C[C@@](O)(CC(=O)O)c2cc(Cl)ccc2O1` was run?
A: The ED50 was 14.9 mg/kg.

Q: `C[C@@H]1C[C@@](O)(CC(=O)O)c2c(ccc(Cl)c2Cl)O1` was tested. Which ED50 did it give?
A: Its ED50 is 25 mg/kg.

Q: `C[C@@H]1C[C@@](O)(CC(=O)O)c2cc(Cl)c(OCc3ccccc3)cc2O1` was tested. Which ED50 did it give?
A: The ED50 was 32 mg/kg.

Q: For `C[C@@H]1C[C@@](O)(CC(=O)O)c2ccc(C(=O)O)cc2O1`, which ED50 is on record?
A: Its ED50 is 26.6 mg/kg.

Q: Which ED50 does the source give for `CCC[C@@H]1C[C@@](O)(CC(=O)O)c2cc(F)ccc2O1` here?
A: The ED50 was 70.8 mg/kg.

These molecules were tested on Rattus norvegicus (assay: Inhibition of sorbitol accumulation in sciatic nerves from streptozotocin-diabetic rats dosed at 3*10 mg/kg over 27h.). Conditions: not given.
Assay type: functional, Sciatic nerve
In short: (§1)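 Male Sprague-Dawley rats (180–220 g, 42–54 days) made diabetic with streptozotocin 85 mg/kg at 0 h. Oral gavage at 4, 7 and 24 h, dose quoted per time point. Sciatic nerve sorbitol measured with sorbitol dehydrogenase/NAD in pH 9.4 glycine. Mean (±SEM) percent inhibition against untreated diabetic controls, Student's t test on absolute sorbitol.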

Q: With `C[C@@H]1C[C@@](O)(CC(=O)O)c2cc(C#N)c(F)cc2O1` as the molecule, how does the Inhibition read?
A: The Inhibition was 15%.

Q: How did the Inhibition turn out when `C[C@@H]1C[C@@](O)(CC(=O)O)c2cc([N+](=O)[O-])c(F)cc2O1` was run?
A: Its Inhibition is 5%.

Q: For `C[C@@H]1C[C@@](O)(CC(=O)O)c2cc(Cl)c(OCc3ccccc3)cc2O1`, which Inhibition is on record?
A: The Inhibition was 12%.

Each molecule was assayed on Rattus norvegicus (assay: Inhibition of sorbitol accumulation in sciatic nerves from streptozotocin-diabetic rats dosed at 3*25 mg/kg over 27h.). Conditions: not given.
Assay type: functional, Sciatic nerve

Q: For `C[C@@H]1C[C@@](O)(CC(=O)O)c2cc(Cl)c3ccccc3c2O1`, which Inhibition is on record?
A: Its Inhibition is 45%.

Q: For `Cc1cc(Cl)cc2c1O[C@H](C)C[C@@]2(O)CC(=O)O`, which Inhibition is on record?
A: Its Inhibition is 28%.

Q: With `CC1(C)C[C@@](O)(CC(=O)O)c2cc([N+](=O)[O-])ccc2O1` as the molecule, how does the Inhibition read?
A: The Inhibition was 37%.

Q: With `CC(C)[C@@H]1C[C@@](O)(CC(=O)O)c2cc(F)ccc2O1` as the molecule, how does the Inhibition read?
A: The Inhibition was -7%.

Q: For `COc1cc2c(cc1Cl)[C@](O)(CC(=O)O)C[C@@H](C)O2`, which Inhibition is on record?
A: Its Inhibition is 53%.

Q: `Cc1ccc2c(c1)[C@](O)(CC(=O)O)C[C@@H](C)O2` was tested. Which Inhibition did it give?
A: Its Inhibition is -16%.

Q: How did the Inhibition turn out when `C[C@@H]1C[C@@](O)(CC(=O)O)c2cc([N+](=O)[O-])ccc2O1` was run?
A: The Inhibition was 74%.

Q: With `C[C@H]1Oc2ccc(F)cc2[C@](O)(CC(=O)O)[C@H]1C` as the molecule, how does the Inhibition read?
A: Its Inhibition is 29%.

Q: How did the Inhibition turn out when `CC(=O)c1ccc2c(c1)[C@](O)(CC(=O)O)C[C@@H](C)O2` was run?
A: The Inhibition was 5%.

Q: Which Inhibition does the source give for `Cc1cc2c(cc1Cl)[C@](O)(CC(=O)O)C[C@@H](C)O2` here?
A: Its Inhibition is 72%.

Q: Which Inhibition does the source give for `C[C@@H]1C[C@@](O)(CC(=O)O)c2cc(Cl)ccc2O1` here?
A: Its Inhibition is 67%.

Q: With `C[C@@H]1C[C@@](O)(CC(=O)O)c2c(ccc(Cl)c2Cl)O1` as the molecule, how does the Inhibition read?
A: Its Inhibition is 50%.

Q: For `C[C@@H]1C[C@@](O)(CC(=O)O)c2ccc(C(=O)O)cc2O1`, which Inhibition is on record?
A: Its Inhibition is 48%.

Q: How did the Inhibition turn out when `CCC[C@@H]1C[C@@](O)(CC(=O)O)c2cc(F)ccc2O1` was run?
A: The Inhibition was 16%.

These molecules were tested on Rattus norvegicus (assay: Inhibition of sorbitol accumulation in sciatic nerves from streptozotocin-diabetic rats dosed at 3*50 mg/kg over 27h.). Conditions: not given.
Assay type: functional, Sciatic nerve
In short: as §1

Q: How did the Inhibition turn out when `C[C@@H]1C[C@@](O)(CC(=O)O)c2ccccc2O1` was run?
A: Its Inhibition is 9%.
